Sampled rows, rich in hits. Any-hit rate of the full collection: about 1.9%.
HGIII-sPLA2 inh = human group III sPLA2 inhibitors, primary screen, biochemical, QFRET, BODIPY PC-A2 liposome substrate. hit rate 0.56% among 370,000. QFRET BODIPY PC-A2 liposome hydrolysis, fluorescence. inhibition, % at 12.2 µM. AID 743126, 2013;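 active = inhibition above mean plus 3 SD of compounds lying within the high and low control bounds, cut at about 19% in these data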;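 note: 0% = median of test compound wells and 100% = no enzyme DMSO wells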
Target sequence (Q9NZ20 whole entry, looked up): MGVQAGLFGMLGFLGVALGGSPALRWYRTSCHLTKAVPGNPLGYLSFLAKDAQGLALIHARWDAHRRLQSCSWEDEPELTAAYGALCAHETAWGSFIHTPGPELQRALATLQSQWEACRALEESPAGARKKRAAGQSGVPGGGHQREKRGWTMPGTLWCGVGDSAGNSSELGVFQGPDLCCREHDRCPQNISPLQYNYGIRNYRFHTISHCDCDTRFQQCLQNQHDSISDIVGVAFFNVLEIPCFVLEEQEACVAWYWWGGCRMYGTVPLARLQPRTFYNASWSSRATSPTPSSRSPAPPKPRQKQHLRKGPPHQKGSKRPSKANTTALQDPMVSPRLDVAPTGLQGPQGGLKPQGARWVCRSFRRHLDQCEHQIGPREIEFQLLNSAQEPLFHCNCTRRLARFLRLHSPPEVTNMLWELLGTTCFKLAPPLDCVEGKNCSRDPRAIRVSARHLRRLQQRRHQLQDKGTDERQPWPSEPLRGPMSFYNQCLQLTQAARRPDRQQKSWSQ
PLC-gamma1 inh = PLC-gamma1 enzyme inhibitors, primary screen, biochemical, fluorescence, purified enzyme | 1-phosphatidylinositol 4,5-bisphosphate phosphodiesterase gamma-1 (Homo sapiens), P19174 | fluorogenic substrate | inhibition, % at 12.2 µM | hit rate 0.84% among 370,000 | AID 720700, 2013; in the data active = inhibition above about 9.5%
PLCb3 inh = human PLC-beta3 inhibitors, primary screen, biochemical, fluorescence; 1-phosphatidylinositol 4,5-bisphosphate phosphodiesterase beta-3 (Homo sapiens), Q01970; Purified PLC-beta3, fluorogenic substrate; inhibition, % at 12.2 µM; hit rate 0.18% among 370,000; AID 720704, 2013; in the data active = inhibition above about 11%;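 note: 0% = median of compound wells on plate and 100% = full blocker control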
procasp3 activ = activators of human procaspase-3 D3A mutant, primary screen, biochemical, absorbance, PC-3 D3A mutant, single concentration. Caspase-3 (Homo sapiens), P42574. recombinant procaspase-3 D3A, Ac-DEVD-pNA absorbance 405 nm. activation, % at 8.5 µM. hit rate 0.11% among 330,000;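 active = activation above the mean of all tested compounds plus 3 SD, cut at about 21% in these data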;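 note: 0% = DMSO alone and 100% = DMSO wells spiked with extra 5 µM PC-3 D3A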
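Assay system – Procaspase-3 D3A mutant · Benchmarks – DMSO low control, extra-enzyme high control · Technique – 405 nm absorbance of p-nitroaniline, reads at 0 and 120 min · Doses – 8.5 µM nominal · Measure – % activation between DMSO and enzyme-spiked controls · Also added – Ac-DEVD-pNA chromogenic peptide substrate · Schedule – 1 h compound preincubation, 2 h substrate hydrolysis at 25 °C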
proCasp7 act = procaspase-7 activators, primary screen, counter-screen for procaspase-3 activator project, biochemical, absorbance, HTS, human; activation, % at 8.5 µM; recombinant procaspase-7, Ac-DEVD-pNA absorbance 405 nm; D23A/D198A/D206A triple mutant, cannot self-cleave; scale: DMSO 0, 5 µM enzyme 100; hit rate 0.093% among 330,000;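 active = percent activation above the screen-wide mean plus 3 SD, cut at about 25% in these data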
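Assay system: Uncleavable procaspase-7 mutant enzyme; Input: 2 µM procaspase-7 mutant as dispensed; Also added: DEVD-pNA substrate; Medium: Zinc-free HEPES pH 7.4 with 300 mM NaCl, 0.01% Triton X-100; Timing: 1 h compound preincubation, 2 h substrate cleavage, 25 °C; Measured by: Epi-absorbance of released pNA at 405 nm, two timepoints.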
Arr AP2 block = inhibitors of beta-arrestin/AP2 binding, primary screen, biochemical, GPCR trafficking, flow cytometry | inhibition, % at 10 µM | hit rate 0.31% among 340,000 | beta-arrestin 1 C-terminal peptide binding to AP2 beta2-adaptin appendage (human) | AID 504490, 2011 | FITC-arrestin peptide / GST-AP2 beads; AP2 beta2 appendage carries R879A mutation;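 active = inhibition above a set limit, near 3 SD of compounds lacking own fluorescence, cut at about 54% in these data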;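 note: plate controls were DMSO wells for no effect and 5 µM unlabelled arrestin peptide for full effect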
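Test system: GST-tagged AP2 beta2-adaptin appendage (R879A) on 4 µm glutathione beads; also added: fluorescein-tagged arrestin peptide at 50 nM final; timing: 12 min plus 1 h, RT; signal: flow cytometry, FL1 (488/535 nm); read-out: percent drop in bead-associated FITC signal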
sPLA2 confirm = human group III sPLA2 inhibitors, confirmation, biochemical, QFRET, triplicate. recombinant hGIII-sPLA2, BODIPY PC-A2 QFRET fluorescence. AID 743280, 2014. hit rate 34% among 2,000. shares compounds with HGIII-sPLA2 inh. inhibition, % at 12.2 µM;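 active = mean inhibition across triplicates above the hit cutoff set in the earlier primary screen, cut at about 19% in these data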;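 note: 0% = enzyme with DMSO and 100% = DMSO wells lacking enzyme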
BODIPY interf = 535nm fluorescence optical interference, confirmation, artefact control for HGIII-sPLA2 inhibitor project, biochemical, QFRET. shares compounds with HGIII-sPLA2 inh. BODIPY FL product fluorescence interference. AID 743282, 2014. hit rate 8.5% among 2,000. inhibition, % at 12.2 µM;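 active = average inhibition above the solvent-only control mean plus 3 SD, cut at about 6% in these data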;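 note: 0% = DMSO with substrate plus product and 100% = DMSO with substrate alone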
535nm interf DR = 535nm fluorescence optical interference, dose response, artefact control for HGIII-sPLA2 inhibitor project, biochemical, QFRET; 240 tested, under 10 active; BODIPY FL product fluorescence interference, cell-free; IC50, µM; AID 743455, 2014; shares compounds with HGIII-sPLA2 inh;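 active = IC50 at or below 10 µM; inactive = IC50 above 10 µM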
Numbers without * were called inactive; . = no result shown.

SMILES | HGIII-sPLA2 inh | PLC-gamma1 inh | PLCb3 inh | procasp3 activ | proCasp7 act | Arr AP2 block | sPLA2 confirm | BODIPY interf | others
O=C(NCC(c1cccs1)N1CCOCC1)c1cc([N+](=O)[O-])ccc1Cl (stereo not given) | 19* | 3 | 0 | 15 | -3 | -3 | 0 | -4
COc1ccc(C2Nc3ccccc3C(=O)N2c2ccc(F)cc2)cc1CSc1ccccn1 (stereo not given) | 20* | -17 | -25 | 1 | 0 | 5 | 12 | -7
CCCCNC(=O)C1c2ccccc2OCC(=O)N1CC(F)(F)F (stereo not given) | 20* | 3 | -2 | . | . | . | -5 | -6
Cc1cc(OC(=O)c2cccc(C(F)(F)F)c2)c([N+](=O)[O-])c(=O)[nH]1 | 22* | 3 | 2 | 7 | 9 | -10 | -4 | -4
S=c1[nH]nc(-c2ccc3c(c2)OCO3)n1-c1ccccc1 | 25* | -5 | -2 | -3 | -14 | 13 | 23* | -2
COc1ccc(S[C@]2(C(=O)N3CCN(c4ncccn4)CC3)CC(=O)N(c3ccc(Cl)cc3)[C@@H]2c2ccc(OC)cc2)cc1 | -2 | 0 | -4 | . | . | . | . | .
CN(C)c1ccc(N=Nc2ccccc2Br)cc1 | 17 | 2 | -3 | -4 | 10 | 8 | . | .
CC(C)Cn1c(N)c(C(=O)COC(=O)c2cc(F)cc(F)c2)c(=O)n(C)c1=O | -10 | 3 | 1 | 8 | 7 | 21 | . | .
COCCCNC(=O)c1cccc(S(=O)(=O)N2CC3(C)CC2CC(C)(C)C3)c1 (stereo not given) | 4 | -2 | 1 | 8 | 3 | 13 | . | .
O=c1c2oc3ccccc3c2[nH]c(=S)n1-c1ccccc1 | 17 | -1 | -3 | -2 | -3 | -13 | . | .
COc1ccc(/C=C/C(=O)c2cccc(-n3cnnn3)c2)cc1O | -7 | 0 | -4 | -2 | -9 | 6 | . | .
O=[N+]([O-])c1ccc(Cl)c(C2Nc3cccc4cccc(c34)N2)c1 | 32* | 0 | 2 | -4 | -15 | 41 | 57* | 18*
CCOC(=O)c1cnn(-c2ccccc2)c1-n1cccc1 | 5 | -2 | 5 | -8 | 12 | -4 | . | .
CC(c1ccccc1)N(NC(=O)C(O)(c1ccccc1)c1ccccc1)C(=O)c1ccccc1 (stereo not given) | 22* | -1 | -1 | 3 | -10 | -16 | 13 | -19
CCc1cccc(C)c1NC(=O)C1CCN(c2nn3c(=O)cc(C)nc3s2)CC1 | -1 | 2 | -5 | -3 | 1 | 18 | . | .
CN(C)c1ccc(C(=O)OCc2ccccc2)cc1 | 12 | -14 | -6 | -1 | 0 | 2 | . | .
Cn1c2c(c(O)c(-c3ccccc3)c1=O)C(=O)CC(C)(C)C2 | 18 | -7 | -15 | 0 | -1 | -7 | . | .
CN1/C(=C/C(=S)NC(=O)C2(C)CC2(Cl)Cl)C(C)(C)c2ccccc21 (stereo not given) | 27* | -8 | -7 | -17 | -38 | -7 | 8 | 3
COc1ccc(CNC(C)CCc2ccccc2)cc1 (stereo not given) | 20* | 2 | 4 | -7 | -14 | -10 | 9 | -16
O=C(NNc1nc2ccc(Cl)cc2s1)c1cc(-c2cccs2)nc2ccccc12 | 28* | -89 | -129 | 2 | -3 | -3 | 35* | 13*
CCOC(=O)c1oc2cccc(O)c2c1C | -6 | -78 | -85 | 6 | 1 | 11 | . | .
CCCCN1CC[C@@H](C)Oc2cc(Br)ccc2S1(=O)=O | 6 | 0 | 1 | . | . | . | . | .
O=C(CSc1nnnn1-c1ccccc1)NCC1(N2CCOCC2)CCCCC1 | -7 | -4 | -1 | 10 | 11 | -7 | . | .
Fc1ccc2nc(-c3ccc(CN4CCC5(CC4)CNc4ccccc45)cc3)c(-c3ccccc3)nc2c1 | 20* | -12 | -19 | . | . | . | 17 | -8
CCN(CC)C(=O)/C=C/c1ccccc1 | 20* | 4 | 1 | 8 | 0 | -1 | -3 | -4
SMILES | HGIII-sPLA2 inh | PLC-gamma1 inh | PLCb3 inh | procasp3 activ | proCasp7 act | Arr AP2 block | sPLA2 confirm | BODIPY interf | others
CCOc1ccc(-n2c(SCC(=O)Nc3ccc4c(c3)c3ccccc3n4CC)nnc2-c2cccnc2)cc1 | 2 | -5 | -8 | . | . | . | . | .
S=C(Nc1ccccc1)N1CCCN1c1ccccc1 | 20* | 2 | -5 | -5 | 4 | 5 | 4 | -8
CCc1ccc(NC(=O)NNC(=O)c2cc3ccccc3cc2O)cc1 | 27* | -96 | -163 | 5 | 1 | -15 | 16 | 1
CCOc1ccccc1NC(=O)N1CCCC1C(=O)NCc1cccs1 (stereo not given) | 3 | 2 | -3 | 3 | -1 | -1 | . | .
Cc1cccc(NC(=S)NNC(=O)c2csc(C)c2)c1 | 27* | 2 | 3 | -20 | -5 | 17 | 38* | 0 | 535nm interf DR=>122
Cc1noc(C)c1CCC(=O)NC1CCCN(Cc2ccc(CC(C)C)cc2)C1 (stereo not given) | 0 | 3 | -2 | 3 | 7 | 25 | . | .
Cc1ccccc1NC(=O)c1ccc(CN2CC(=O)N3CCCCC3C2=O)cc1 (stereo not given) | 19* | 1 | -3 | 0 | 7 | 2 | -4 | -3
Cc1ccc(-c2nnc(SCC(=O)NNC(=S)Nc3ccccc3)n2C2CCCCC2)cc1 | 28* | 1 | 0 | . | . | . | 33* | -9 | 535nm interf DR=>122
CCn1c(NC(=O)C2CCCCC2)nc2ccccc21 | 2 | 0 | -1 | 5 | -1 | 0 | . | .
COc1ccccc1NC(=O)N(C)C[C@@H]1OCc2cn(nn2)CCCC(=O)N([C@H](C)CO)C[C@H]1C | 8 | -3 | 2 | . | . | . | . | .

Assay outcomes from PubChem BioAssay.
